# Experimental data reported in ChEMBL document CHEMBL1129371, “Bis tertiary amide inhibitors of the HIV-1 protease generated via protein structure-based iterative design” (J Med Chem, 1996).
# Tests used:
# [1] = system: Human immunodeficiency virus 1; assay: (§1) Effective dose against inhibition of HIV-1 protease in CEM cells; assay type: functional; details: Human immunodeficiency virus 1, CCRF-CEM; read-out: ED50 (the source's name)
# In short: (§2)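 HIV-1-induced killing of CEM-SS cells; cell viability read by MTT tetrazolium metabolism. ED50 = concentration giving 50% inhibition of HIV-1-induced cell death. Run at Southern Research Institute.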
# [2] = Pharmacokinetic parameter Cmax determined after peroral administration of 15 mg/kg to dog; details: in vivo, po
# [3] = target: T1, Human immunodeficiency virus type 1 protease (Human immunodeficiency virus 1, UniProt Q72874); assay: Binding affinity against HIV-1 protease
# [4] = Oral bioavailability in rat (dose 50 mg/kg); assay type: ADME, organism-based; details: in vivo
# [5] = Pharmacokinetic parameter Cmax determined after intravenous administration of 50 mg/kg to rat; assay type: ADME, organism-based; design: dose 50 mg/kg, route intravenous; details: in vivo
# [6] = Pharmacokinetic parameter Cmax determined after peroral administration of 25 mg/kg to monkey; assay type: ADME, organism-based; design: dose 25 mg/kg, route oral; details: simiiformes, in vivo, po
# [7] = Pharmacokinetic parameter Cmax determined after oral administration of 50 mg/kg to rat; assay type: ADME, organism-based; design: dose 50 mg/kg, route oral; details: in vivo
# [8] = Pharmacokinetic parameter half life determined after peroral administration of 15 mg/kg to dog; details: in vivo, po
# [9] = Pharmacokinetic parameter half life determined after intravenous administration of 50 mg/kg to rat; assay type: ADME, organism-based; design: dose 50 mg/kg, route intravenous; details: in vivo
# [10] = Toxic concentration at which 50% of CEM-SS cells were viable (uninfected with virus) as determined by metabolism of MTT in(uM).; assay type: toxicity, cell-based; details: human, read-out: TC50 (the source's name)
# In short: (§3)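 Uninfected CEM-SS cells; viability read by MTT metabolism. TC50 = concentration giving 50% reduction in number of viable cells; reported in μM.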
# [11] = Pharmacokinetic parameter Cmax determined after peroral administration of 15 mg/kg to dog; assay type: ADME, organism-based, Canis lupus familiaris; design: dose 15 mg/kg, route oral; details: in vivo, po
# [12] = Pharmacokinetic parameter Cmax determined after peroral administration of 25 mg/kg to monkey; No levels; assay type: ADME, organism-based; design: dose 25 mg/kg, route oral; details: simiiformes, in vivo, po
# Rattus norvegicus = assay: Pharmacokinetic parameter Cmax determined after oral administration of 50 mg/kg to rat; No levels; assay type: ADME, organism-based; design: dose 50 mg/kg, route oral; details: in vivo
# [13] = target: T1, Human immunodeficiency virus type 1 protease; assay: Compound was tested for binding affinity against HIV protease
# CEM-SS = assay: as §1; assay type: functional; details: Homo sapiens, read-out: ED50 (the source's name); in short: as §2
# [14] = Toxic concentration at which 50% of CEM-SS cells were viable (uninfected with virus) as determined by metabolism of MTT; assay type: toxicity, cell-based; details: human, read-out: TC50 (the source's name); in short: as §3
# [15] = Toxic concentration at which 50% of CEM-SS cells were viable (uninfected with virus) as determined by metabolism of MTT in(uM); assay type: toxicity, cell-based; details: human, read-out: TC50 (the source's name); in short: as §3
smiles,measurement,setting,value
CCC1(N(CCO)C(=O)c2ccccc2CCC(O)Cc2ccc(C)cc2C(=O)N(CC(CO)CO)C(C)(C)c2ccccc2)CCCC1 (centres undefined),EC50,[1],950 nM
same,Cmax,[2],1170 ng/mL
same,Ki,[3],10 nM
same,bioavailability,[4],7%
same,Cmax,[5],52200 ng/mL
same,Cmax,[6],810 ng/mL
same,Cmax,[7],1160 ng/mL
same,half-life,[8],0.34 h
same,half-life,[9],1 h
CC(C)(C)N(CCO)C(=O)c1ccccc1CCC(O)Cc1ccccc1C(=O)N(CCO)C(C)(C)Cc1ccccc1 (centres undefined),Ki,[3],1300 nM
CCC1(N(CCO)C(=O)c2ccccc2CCC(O)Cc2ccc(Cl)cc2C(=O)N(CCO)C(C)(C)c2ccccc2)CCCC1 (centres undefined),CC50,[10],97000 nM
same,EC50,[1],720 nM
same,Cmax,[11],590 ng/mL
same,Ki,[3],2 nM
same,bioavailability,[4],31%
same,Cmax,[5],111000 ng/mL
same,Cmax,[12],No levels
same,Cmax,[7],1400 ng/mL
same,half-life,[9],1.7 h
CCC1(N(CCO)C(=O)c2ccccc2CCC(O)Cc2ccc(C)cc2C(=O)N(CCO)C(C)(C)c2ccc(O)cc2)CCCC1 (centres undefined),EC50,[1],880 nM
same,Cmax,Rattus norvegicus,No levels
same,Ki,[3],6 nM
same,bioavailability,[4],0%
same,Cmax,[5],41300 ng/mL
same,half-life,[9],1.4 h
CC(C)(C)N(CCO)C(=O)c1ccccc1CC(O)CSc1ccccc1C(=O)N(CCO)C(C)(C)C (centres undefined),Ki,[3],18000 nM
CC(C)(C)NC(=O)[C@@H]1C[C@@H]2CCCC[C@@H]2CN1C[C@@H](O)[C@H](Cc1ccccc1)NC(=O)[C@H](CC(N)=O)NC(=O)c1cnc2ccccc2c1,Ki,[13],0.9 nM
same,EC50,CEM-SS,2 nM
same,CC50,[14],> 10000 nM
Cc1ccc(CCC(O)Cc2ccccc2C(=O)N(CCO)C(C)(C)c2ccccc2)c(C(=O)N(CCO)C(C)(C)C)c1 (centres undefined),EC50,[1],4900 nM
same,Ki,[3],150 nM
CC(C)(C)NC(=O)c1ccccc1SCC(O)Cc1ccccc1C(=O)N(CCO)C(C)(C)C (centres undefined),Ki,[3],34000 nM
CCC1(N(CCO)C(=O)c2ccccc2CCC(O)Cc2ccc(C)cc2C(=O)N(CCO)C(C)(C)c2ccc(OCCN3CCOCC3)cc2)CCCC1 (centres undefined),EC50,[1],840 nM
same,Ki,[3],9 nM
CC(C)(c1ccccc1)N(CCO)C(=O)c1ccccc1CCC(O)Cc1ccccc1C(=O)N(CCO)C(C)(C)c1ccccc1 (centres undefined),EC50,[1],2200 nM
same,Ki,[3],21 nM
same,CC50,[15],122000 nM
CCCC(CC)(CC)N(CCO)C(=O)c1cc(C)ccc1CC(O)CCc1ccccc1C(=O)N(CCO)C1(CC)CCCC1 (centres undefined),EC50,[1],1370 nM
same,Ki,[3],6 nM
CCC1(N(CCO)C(=O)c2ccccc2CCC(O)Cc2ccc(C)cc2C(=O)N(CCC(O)CO)C(C)(C)c2ccccc2)CCCC1 (centres undefined),EC50,[1],860 nM
same,Ki,[3],10 nM
same,bioavailability,[4],2%
same,Cmax,[5],111000 ng/mL
same,Cmax,[7],840 ng/mL
same,half-life,[9],1.3 h
CCCC(CC)(CC)N(CCO)C(=O)c1ccccc1CC(O)CCc1ccccc1C(=O)N(CCO)C(C)(C)C (centres undefined),EC50,[1],3700 nM
same,Ki,[3],110 nM
CC(C)(C)N(CCO)C(=O)c1ccccc1CCC(O)Cc1ccccc1C(=O)N(CCO)[C@@]12CCCC[C@@H]1CCC2 (relative stereo),EC50,[1],7600 nM
same,Ki,[3],64 nM
